Experimental data from ChEMBL document CHEMBL1138358, “Synthesis and in vivo antitumor evaluation of 2-methoxyestradiol 3-phosphate, 17-phosphate, and 3,17-diphosphate” (J Med Chem, 2007).

Test system: Plasma
Test: Drug level in Sprague-Dawley rat plasma at 1 mg/kg, iv assessed as 2-methoxyestradiol level after 5 mins
Type: ADME, organism-based
Set-up: dose 1 mg/kg, route intravenous
Settings: in vivo
Method in brief: (§1)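 Jugular-cannulated Sprague–Dawley rats were fasted overnight and given a single tail-vein dose in 45% (w/v) hydroxypropyl-β-cyclodextrin in water (0.5 mg/mL, 2 mL/kg). K-EDTA blood was drawn via the cannula and the plasma was frozen below −20 °C. Plasma was acidified with formic acid and analysed by negative-ion ESI LC-MS/MS (MRM). Standard curves were spiked into rat plasma.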

| SMILES | Cp [ng/mL] |
| --- | --- |
| COc1cc2c(cc1OP(=O)([O-])O)CC[C@@H]1[C@@H]2CC[C@]2(C)[C@@H](O)CC[C@@H]12.[Na+] | 153.4 |

Test system: Lewis lung carcinoma cell line
Test: Antitumor activity against LLC cells inoculated in C57BL/6J mouse assessed as lung weight at 200 mg/kg, ip qd for 12 days
Type: functional
Settings: route intraperitoneal
Method in brief: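 LLC cells in exponential growth were harvested by brief trypsinization (0.25% trypsin, 0.02% EDTA, 1 min, 37 °C), washed and resuspended at 5 × 10⁵ cells/mL in Ca²⁺/Mg²⁺-free PBS. Mice were housed under SPF conditions, with 10 per group. From day 3 after tumor cell injection, compound was given ip daily for 12 days. On day 15, mean lung weight was corrected for non-tumor-bearing lung weight. T/C = (A − C)/(B − C) versus vehicle (0.1 mL).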

| SMILES | Activity [g] |
| --- | --- |
| COc1cc2c(cc1OP(=O)([O-])O)CC[C@@H]1[C@@H]2CC[C@]2(C)[C@@H](O)CC[C@@H]12.[Na+] | 0.23 |

Test system: not listed separately
Test: Drug level in Sprague-Dawley rat plasma at 1 mg/kg, iv after 5 mins
Type: ADME, organism-based
Set-up: dose 1 mg/kg, route intravenous
Settings: not given
Method in brief: as §1

| SMILES | concentration at 5 min [ng/mL] |
| --- | --- |
| COc1cc2c(cc1OP(=O)([O-])O)CC[C@@H]1[C@@H]2CC[C@]2(C)[C@@H](O)CC[C@@H]12.[Na+] | 366 |

Test system: Plasma
Test: Drug level in Sprague-Dawley rat plasma at 1 mg/kg, iv assessed as 2-methoxyestrone level after 5 mins
Type: ADME, organism-based
Set-up: dose 1 mg/kg, route intravenous
Settings: in vivo
Method in brief: as §1

| SMILES | Cp [ng/mL] |
| --- | --- |
| COc1cc2c(cc1OP(=O)([O-])O)CC[C@@H]1[C@@H]2CC[C@]2(C)[C@@H](O)CC[C@@H]12.[Na+] | 16.3 |

Test system: not listed separately
Test: Drug level in Sprague-Dawley rat plasma at 1 mg/kg, iv after 15 mins
Type: ADME, organism-based
Set-up: dose 1 mg/kg, route intravenous
Settings: not given
Method in brief: as §1

| SMILES | concentration at 0.25 h [ng/mL] |
| --- | --- |
| COc1cc2c(cc1OP(=O)([O-])O)CC[C@@H]1[C@@H]2CC[C@]2(C)[C@@H](O)CC[C@@H]12.[Na+] | 31.3 |

Test system: SF-539
Test: Cytotoxicity against human SF539 cells
Type: functional
Settings: not given

| SMILES | GI50 [nM] |
| --- | --- |
| COc1cc2c(cc1OP(=O)([O-])O)CC[C@@H]1[C@@H]2CC[C@]2(C)[C@@H](O)CC[C@@H]12.[Na+] | 660 |

Test system: Plasma
Test: Drug level in Sprague-Dawley rat plasma at 1 mg/kg, iv assessed as 2-methoxyestrone level after 120 mins
Type: ADME, organism-based
Set-up: dose 1 mg/kg, route intravenous
Settings: in vivo, 2 h
Method in brief: as §1

| SMILES | Cp [ng/mL] |
| --- | --- |
| COc1cc2c(cc1OP(=O)([O-])O)CC[C@@H]1[C@@H]2CC[C@]2(C)[C@@H](O)CC[C@@H]12.[Na+] | 5 |

Test system: Plasma
Test: Drug level in Sprague-Dawley rat plasma at 1 mg/kg, iv assessed as 2-methoxyestradiol level after 30 mins
Type: ADME, organism-based
Set-up: dose 1 mg/kg, route intravenous
Settings: in vivo, 0.5 h
Method in brief: as §1

| SMILES | Cp [ng/mL] |
| --- | --- |
| COc1cc2c(cc1OP(=O)([O-])O)CC[C@@H]1[C@@H]2CC[C@]2(C)[C@@H](O)CC[C@@H]12.[Na+] | 22.3 |

Test system: DU-145
Test: Cytotoxicity against human DU145 cells
Type: functional
Settings: not given

| SMILES | GI50 [nM] |
| --- | --- |
| COc1cc2c(cc1OP(=O)([O-])O)CC[C@@H]1[C@@H]2CC[C@]2(C)[C@@H](O)CC[C@@H]12.[Na+] | 2950 |

Test system: OVCAR-3
Test: Cytotoxicity against human OVCAR-3 cells
Type: functional
Settings: not given

| SMILES | GI50 [nM] |
| --- | --- |
| COc1cc2c(cc1OP(=O)([O-])O)CC[C@@H]1[C@@H]2CC[C@]2(C)[C@@H](O)CC[C@@H]12.[Na+] | 340 |

Test system: Plasma
Test: Drug level in Sprague-Dawley rat plasma at 1 mg/kg, iv assessed as 2-methoxyestradiol level after 120 mins
Type: ADME, organism-based
Set-up: dose 1 mg/kg, route intravenous
Settings: in vivo, 2 h
Method in brief: as §1

| SMILES | Cp [ng/mL] |
| --- | --- |
| COc1cc2c(cc1OP(=O)([O-])O)CC[C@@H]1[C@@H]2CC[C@]2(C)[C@@H](O)CC[C@@H]12.[Na+] | 5 |

Test system: Lewis lung carcinoma cell line
Test: Antitumor activity against LLC cells inoculated in C57BL/6J mouse assessed as lung weight at 100 mg/kg, ip qd for 12 days
Type: functional
Settings: route intraperitoneal
Method in brief: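 LLC cells in exponential growth were harvested by brief trypsinization (1 min, 37 °C), washed, and resuspended at 5 × 10⁵ cells/mL in Ca²⁺/Mg²⁺-free PBS before injection into SPF-housed mice. From day 3 after injection, groups of 10 mice were dosed ip daily for 12 days. On day 15, mean lung weight was corrected for non-tumor-bearing lung weight. T/C = (A − C)/(B − C).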

| SMILES | Activity [g] |
| --- | --- |
| COc1cc2c(cc1OP(=O)([O-])O)CC[C@@H]1[C@@H]2CC[C@]2(C)[C@@H](O)CC[C@@H]12.[Na+] | 0.44 |

Test system: HCT-116
Test: Cytotoxicity against human HCT116 cells
Type: functional
Settings: not given

| SMILES | GI50 [nM] |
| --- | --- |
| COc1cc2c(cc1OP(=O)([O-])O)CC[C@@H]1[C@@H]2CC[C@]2(C)[C@@H](O)CC[C@@H]12.[Na+] | 1450 |

Test system: SN12C
Test: Cytotoxicity against human SN12C cells
Type: functional
Settings: not given

| SMILES | GI50 [nM] |
| --- | --- |
| COc1cc2c(cc1OP(=O)([O-])O)CC[C@@H]1[C@@H]2CC[C@]2(C)[C@@H](O)CC[C@@H]12.[Na+] | 1310 |

Test system: HOP-62
Test: Cytotoxicity against human HOP62 cells
Type: functional
Settings: not given

| SMILES | GI50 [nM] |
| --- | --- |
| COc1cc2c(cc1OP(=O)([O-])O)CC[C@@H]1[C@@H]2CC[C@]2(C)[C@@H](O)CC[C@@H]12.[Na+] | 690 |

Test system: Plasma
Test: Drug level in Sprague-Dawley rat plasma at 1 mg/kg, iv assessed as 2-methoxyestrone level after 15 mins
Type: ADME, organism-based
Set-up: dose 1 mg/kg, route intravenous
Settings: in vivo, 0.25 h
Method in brief: as §1

| SMILES | Cp [ng/mL] |
| --- | --- |
| COc1cc2c(cc1OP(=O)([O-])O)CC[C@@H]1[C@@H]2CC[C@]2(C)[C@@H](O)CC[C@@H]12.[Na+] | 12.7 |

Test system: not listed separately
Test: Drug level in Sprague-Dawley rat plasma at 1 mg/kg, iv after 30 mins
Type: ADME, organism-based
Set-up: dose 1 mg/kg, route intravenous
Settings: not given
Method in brief: as §1

| SMILES | concentration at 0.5 h [ng/mL] |
| --- | --- |
| COc1cc2c(cc1OP(=O)([O-])O)CC[C@@H]1[C@@H]2CC[C@]2(C)[C@@H](O)CC[C@@H]12.[Na+] | 7.1 |

Test system: UACC-62
Test: Cytotoxicity against human UACC62 cells
Type: functional
Settings: not given

| SMILES | GI50 [nM] |
| --- | --- |
| COc1cc2c(cc1OP(=O)([O-])O)CC[C@@H]1[C@@H]2CC[C@]2(C)[C@@H](O)CC[C@@H]12.[Na+] | 1320 |

Test system: Plasma
Test: Drug level in Sprague-Dawley rat plasma at 1 mg/kg, iv assessed as 2-methoxyestrone level after 60 mins
Type: ADME, organism-based
Set-up: dose 1 mg/kg, route intravenous
Settings: in vivo, 1 h
Method in brief: as §1

| SMILES | Cp [ng/mL] |
| --- | --- |
| COc1cc2c(cc1OP(=O)([O-])O)CC[C@@H]1[C@@H]2CC[C@]2(C)[C@@H](O)CC[C@@H]12.[Na+] | 2.7 |

Test system: Plasma
Test: Drug level in Sprague-Dawley rat plasma at 1 mg/kg, iv assessed as 2-methoxyestrone level after 30 mins
Type: ADME, organism-based
Set-up: dose 1 mg/kg, route intravenous
Settings: in vivo, 0.5 h
Method in brief: as §1

| SMILES | Cp [ng/mL] |
| --- | --- |
| COc1cc2c(cc1OP(=O)([O-])O)CC[C@@H]1[C@@H]2CC[C@]2(C)[C@@H](O)CC[C@@H]12.[Na+] | 8.8 |

Test system: not listed separately
Test: Drug level in Sprague-Dawley rat plasma at 1 mg/kg, iv after 120 mins
Type: ADME, organism-based
Set-up: dose 1 mg/kg, route intravenous
Settings: not given
Method in brief: as §1

| SMILES | concentration at 2 h [ng/mL] |
| --- | --- |
| COc1cc2c(cc1OP(=O)([O-])O)CC[C@@H]1[C@@H]2CC[C@]2(C)[C@@H](O)CC[C@@H]12.[Na+] | < 1 |

Test system: MDA-MB-435
Test: Cytotoxicity against human MDA-MB-435 cells
Type: functional
Settings: not given

| SMILES | GI50 [nM] |
| --- | --- |
| COc1cc2c(cc1OP(=O)([O-])O)CC[C@@H]1[C@@H]2CC[C@]2(C)[C@@H](O)CC[C@@H]12.[Na+] | 110 |

Test system: not listed separately
Test: Drug level in Sprague-Dawley rat plasma at 1 mg/kg, iv after 60 mins
Type: ADME, organism-based
Set-up: dose 1 mg/kg, route intravenous
Settings: not given
Method in brief: as §1

| SMILES | concentration at 1 h [ng/mL] |
| --- | --- |
| COc1cc2c(cc1OP(=O)([O-])O)CC[C@@H]1[C@@H]2CC[C@]2(C)[C@@H](O)CC[C@@H]12.[Na+] | 1.2 |

Test system: Plasma
Test: Drug level in Sprague-Dawley rat plasma at 1 mg/kg, iv assessed as 2-methoxyestradiol level after 60 mins
Type: ADME, organism-based
Set-up: dose 1 mg/kg, route intravenous
Settings: in vivo, 1 h
Method in brief: as §1

| SMILES | Cp [ng/mL] |
| --- | --- |
| COc1cc2c(cc1OP(=O)([O-])O)CC[C@@H]1[C@@H]2CC[C@]2(C)[C@@H](O)CC[C@@H]12.[Na+] | 5.3 |

Test system: Plasma
Test: Drug level in Sprague-Dawley rat plasma at 1 mg/kg, iv assessed as 2-methoxyestradiol level after 15 mins
Type: ADME, organism-based
Set-up: dose 1 mg/kg, route intravenous
Settings: in vivo, 0.25 h
Method in brief: as §1

| SMILES | Cp [ng/mL] |
| --- | --- |
| COc1cc2c(cc1OP(=O)([O-])O)CC[C@@H]1[C@@H]2CC[C@]2(C)[C@@H](O)CC[C@@H]12.[Na+] | 57.3 |
